Data set [1] can be described thus: Intrinsic clearance in human liver microsomes. In kind it is ADME, Microsome. As to conditions: read-out: CLH. On the technique in general: Liver microsomes are a subcellular fraction often used to study metabolism.
Data set [2] is described as follows: Aqueous solubility at pH 7.4. The class given is physicochemical. As to conditions: buffer.
Another data set has as its target Acetyl-CoA carboxylase 1 (Rattus norvegicus, UniProt P11497). Kind of data set: Inhibition of rat liver Acetyl-CoA carboxylase 1 using acetyl-CoA as substrate preincubated for 10 mins prior substrate addition measured after 20 mins by luminescence counting. The procedure, abridged:
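Each IC50 comes from single-point inhibition data run in triplicate. The reported value is the arithmetic mean of at least three independent replicates ± SEM.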

A further data set deals with Acetyl-CoA carboxylase 2 (Homo sapiens, UniProt O00763). Put plainly: Inhibition of human Acetyl-CoA carboxylase 2 expressed in CHO cells after 1 hr by fluorescence assay. The class given is cell-based.
Data set [3] is described as follows: Permeability across dog RRCK cells. The class given is ADME, cell-based, Canis lupus familiaris, MDCKII-LE. As to conditions: MDCK, read-out: permeability.
Data set [4] is described as follows: Oral bioavailability in Sprague-Dawley rat. The class given is ADME, organism-based. As to conditions: in vivo.
Data set [5] has as its system Rattus norvegicus. Kind of data set: Antidiabetic activity in Sprague-Dawley rat assessed as inhibition of malonyl-CoA production in quadriceps at 50 mg/kg, po after 2 hrs by LC-MS analysis. The class given is functional.
Data set [6] has as its system Rattus norvegicus. Kind of data set: Volume of distribution at steady state in po dosed Sprague-Dawley rat. As to conditions: in vivo. In kind it is ADME, organism-based.
Data set [7] in a line: Aqueous solubility at pH 6.5. As to conditions: buffer. The class given is physicochemical.
The subject of data set [8] is Rattus norvegicus. Put plainly: Antidiabetic activity in Sprague-Dawley rat assessed as inhibition of malonyl-CoA production in liver at 50 mg/kg, po after 2 hrs by LC-MS analysis. The class given is functional.
The nature of data set [9]: Plasma clearance in po dosed Sprague-Dawley rat. The class given is ADME, organism-based.
Data set [10] is described as follows: Half life in po dosed Sprague-Dawley rat. In kind it is ADME, organism-based. As to conditions: in vivo.
Data set [11] concerns Rattus norvegicus. Put plainly: Antidiabetic activity in po dosed Sprague-Dawley rat assessed as inhibition of malonyl-CoA production in quadriceps after 2 hrs by LC-MS analysis. In kind it is functional.
Data set [12] deals with Rattus norvegicus. Put plainly: Antidiabetic activity in po dosed Sprague-Dawley rat assessed as inhibition of malonyl-CoA production in liver after 2 hrs by LC-MS analysis. The class given is functional.
Data set [13] can be described thus: Fraction unbound in Sprague-Dawley rat plasma. The class given is ADME, cell-free.

Each structure is given as a SMILES string. ≈ marks a conversion by molar mass, not a printed value.

As usually defined, the solubility is the dissolved amount per volume that the medium holds. For orientation: IC50 means the concentration that inhibits the measured activity by half. Read a low IC50 as greater potency in that assay. In general, bioavailability refers to the share of a dose that reaches the circulation, judged against a reference dose that is usually intravenous. A higher bioavailability goes with much systemic uptake. In general, CL/F refers to clearance divided by bioavailability, as obtained after extravascular dosing. Usually half-life stands for how long it takes for the measured level to halve. A lower half-life goes with fast loss. By ED50 is commonly meant the dose that gives a 50% effect, or the effect in half of the subjects. By fraction unbound is commonly meant the share of the substance not bound to proteins or other matrix. Read a low fraction unbound as little free substance.

Chain of Acetyl-CoA carboxylase 2 (O00763 whole entry): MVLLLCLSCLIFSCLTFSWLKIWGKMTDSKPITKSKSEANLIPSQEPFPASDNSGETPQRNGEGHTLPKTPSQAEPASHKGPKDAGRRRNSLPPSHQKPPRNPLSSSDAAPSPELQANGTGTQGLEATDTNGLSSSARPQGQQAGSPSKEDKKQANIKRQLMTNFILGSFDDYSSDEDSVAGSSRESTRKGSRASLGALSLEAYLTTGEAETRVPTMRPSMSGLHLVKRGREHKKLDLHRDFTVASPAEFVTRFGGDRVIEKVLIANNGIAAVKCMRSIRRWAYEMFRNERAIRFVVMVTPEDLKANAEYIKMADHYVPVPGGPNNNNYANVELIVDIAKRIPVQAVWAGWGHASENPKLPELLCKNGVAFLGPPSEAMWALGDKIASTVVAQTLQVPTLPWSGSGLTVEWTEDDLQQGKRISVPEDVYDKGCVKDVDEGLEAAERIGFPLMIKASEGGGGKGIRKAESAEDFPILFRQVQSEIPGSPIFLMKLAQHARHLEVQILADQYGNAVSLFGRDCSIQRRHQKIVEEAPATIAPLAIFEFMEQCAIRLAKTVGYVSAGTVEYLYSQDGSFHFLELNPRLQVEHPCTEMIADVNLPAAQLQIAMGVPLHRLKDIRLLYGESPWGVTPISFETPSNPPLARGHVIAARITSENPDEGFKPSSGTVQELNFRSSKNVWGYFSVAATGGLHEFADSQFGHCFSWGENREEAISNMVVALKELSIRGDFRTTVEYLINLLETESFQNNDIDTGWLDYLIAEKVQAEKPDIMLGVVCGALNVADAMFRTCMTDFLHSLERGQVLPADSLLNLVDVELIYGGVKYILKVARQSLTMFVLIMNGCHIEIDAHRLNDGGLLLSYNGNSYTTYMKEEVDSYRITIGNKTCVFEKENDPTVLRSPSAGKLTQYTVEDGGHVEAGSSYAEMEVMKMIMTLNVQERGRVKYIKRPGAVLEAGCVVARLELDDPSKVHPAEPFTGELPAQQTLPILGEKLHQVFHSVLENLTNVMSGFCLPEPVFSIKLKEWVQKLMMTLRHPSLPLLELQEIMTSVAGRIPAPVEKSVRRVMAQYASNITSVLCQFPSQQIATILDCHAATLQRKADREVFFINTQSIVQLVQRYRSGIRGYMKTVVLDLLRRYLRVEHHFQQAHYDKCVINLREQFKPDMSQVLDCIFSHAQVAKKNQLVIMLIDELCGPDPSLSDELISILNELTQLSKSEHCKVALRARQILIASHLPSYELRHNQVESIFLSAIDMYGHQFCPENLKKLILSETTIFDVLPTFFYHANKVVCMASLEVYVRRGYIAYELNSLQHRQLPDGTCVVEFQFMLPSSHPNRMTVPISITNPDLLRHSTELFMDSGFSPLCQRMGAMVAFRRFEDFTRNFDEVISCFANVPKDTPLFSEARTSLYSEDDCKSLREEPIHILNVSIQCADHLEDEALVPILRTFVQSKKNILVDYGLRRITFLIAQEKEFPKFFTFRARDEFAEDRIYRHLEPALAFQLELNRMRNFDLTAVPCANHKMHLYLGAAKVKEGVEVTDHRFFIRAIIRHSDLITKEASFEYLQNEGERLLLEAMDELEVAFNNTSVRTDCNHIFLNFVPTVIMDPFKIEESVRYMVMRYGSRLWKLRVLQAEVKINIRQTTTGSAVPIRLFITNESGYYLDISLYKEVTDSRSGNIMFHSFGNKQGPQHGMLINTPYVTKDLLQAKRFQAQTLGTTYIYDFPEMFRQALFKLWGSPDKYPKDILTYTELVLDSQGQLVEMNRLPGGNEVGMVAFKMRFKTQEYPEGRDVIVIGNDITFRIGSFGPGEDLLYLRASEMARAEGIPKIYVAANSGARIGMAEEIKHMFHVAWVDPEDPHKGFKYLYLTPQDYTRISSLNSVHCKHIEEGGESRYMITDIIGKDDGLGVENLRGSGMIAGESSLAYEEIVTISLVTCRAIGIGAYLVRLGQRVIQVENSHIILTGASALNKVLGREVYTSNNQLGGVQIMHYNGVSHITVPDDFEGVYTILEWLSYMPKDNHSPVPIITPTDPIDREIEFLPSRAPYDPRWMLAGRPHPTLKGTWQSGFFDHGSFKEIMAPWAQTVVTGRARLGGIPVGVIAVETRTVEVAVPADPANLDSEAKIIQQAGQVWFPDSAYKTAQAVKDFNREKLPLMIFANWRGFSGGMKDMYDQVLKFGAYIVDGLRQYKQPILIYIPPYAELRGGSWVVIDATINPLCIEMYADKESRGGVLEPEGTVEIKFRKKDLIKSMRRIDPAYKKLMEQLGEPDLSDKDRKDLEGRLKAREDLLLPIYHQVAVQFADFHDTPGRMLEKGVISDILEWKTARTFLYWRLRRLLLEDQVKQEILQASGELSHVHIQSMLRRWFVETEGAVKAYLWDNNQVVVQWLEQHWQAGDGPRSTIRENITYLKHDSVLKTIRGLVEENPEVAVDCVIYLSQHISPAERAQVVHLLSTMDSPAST

Consider `Cc1cc2c(cc1C)C(=O)CC1(CCN(C(=O)c3cc(C)c4[nH]ncc4c3)CC1)O2`, for which the CLint scaled in data set [1] was 68 mL/min/kg. This compound gave a solubility in [2] of 19 µM (≈ 7.67 µg/mL).

On to `Cc1cc(C(=O)N2CCC3(CC2)CC(=O)c2nn(C4CCCCC4)cc2O3)cc2cn[nH]c12`, for which the IC50 was 46 nM at Acetyl-CoA carboxylase 1 and 63 nM at Acetyl-CoA carboxylase 2.

As for `Cn1ncc2ccc(C(=O)N3CCC4(CC3)CC(=O)c3nn(C(C)(C)C)cc3O4)cc21`, the IC50 worked out at 13 nM at Acetyl-CoA carboxylase 1 and 21 nM on Acetyl-CoA carboxylase 2. In data set [1], the CLint scaled worked out at 13.1 mL/min/kg.

At Acetyl-CoA carboxylase 1, `CC(C)(C)n1cc2c(n1)C(=O)CC1(CCN(C(=O)c3ccc4nc[nH]c4c3)CC1)O2` showed a half-maximal inhibitory concentration (IC50) of 17 nM. Besides, the Papp in data set [3] amounted to 10.9 ×10⁻⁶ cm/s. For the same compound, in [4], the bioavailability was 50%. In addition, the CLint scaled in data set [1] is less than 8 mL/min/kg. Also, the Imax in the data set with Rattus norvegicus [5] turned out to be 75%; with Rattus norvegicus [8] it was 78%. In the data set with Rattus norvegicus [6], this compound showed a Vdss of 2.3 L/kg. Besides, the concentration in solution in [7] (solubility) was 300 µM (≈ 122 µg/mL). Besides, the CL/F in [9] turned out to be 26 mL/min/kg. The compound also had a half-life in [10] of 4.2 h. In addition, the ED50 is 2.6 mg/kg with Rattus norvegicus [11] and 1.6 mg/kg with Rattus norvegicus [12]. Further, the fraction unbound in data set [13] was found to be 0.55.

On to `Cc1cc(C(=O)N2CCC3(CC2)CC(=O)c2nn(C)cc2O3)cc2cn[nH]c12`, for which the IC50 on Acetyl-CoA carboxylase 1 is 370 nM; at Acetyl-CoA carboxylase 2 it was 650 nM.

As for `Cc1cc(C(=O)N2CCC3(CC2)CC(=O)c2nn(C)c(C)c2O3)cc2cn[nH]c12`, the IC50 on Acetyl-CoA carboxylase 1 was 280 nM; on Acetyl-CoA carboxylase 2 it was 470 nM.

As to `CCn1cc2c(n1)C(=O)CC1(CCN(C(=O)c3cc(C)c4[nH]ncc4c3)CC1)O2`, the figures for the IC50 against Acetyl-CoA carboxylase 1 and against Acetyl-CoA carboxylase 2 were 62 nM and 63 nM, respectively.

`CCn1nc2c(c1C)OC1(CCN(C(=O)c3cc(C)c4[nH]ncc4c3)CC1)CC2=O` returned an IC50 on Acetyl-CoA carboxylase 2 of 37 nM.

For the compound `CCCn1cc2c(n1)C(=O)CC1(CCN(C(=O)c3cc(C)c4[nH]ncc4c3)CC1)O2`, the IC50 against Acetyl-CoA carboxylase 2 was 45 nM.

The compound `Cc1cc(C(=O)N2CCC3(CC2)CC(=O)c2nn(C(C)C)cc2O3)cc2cn[nH]c12` returned an IC50 against Acetyl-CoA carboxylase 2 of 23 nM.

For the compound `Cc1cc(C(=O)N2CCC3(CC2)CC(=O)c2nn(Cc4ccccc4)cc2O3)cc2cn[nH]c12`, at Acetyl-CoA carboxylase 1, inhibition was half-maximal at 260 nM (IC50).

At Acetyl-CoA carboxylase 2, `Cc1cc(C(=O)N2CCC3(CC2)CC(=O)c2nn(C4CCC4)cc2O3)cc2cn[nH]c12` showed an IC50 of 14 nM.

As for `Cc1cc(C(=O)N2CCC3(CC2)CC(=O)c2nn(C4CCCC4)cc2O3)cc2cn[nH]c12`, the IC50 against Acetyl-CoA carboxylase 2 stood at 9.4 nM.

Take `Cc1cc(C(=O)N2CCC3(CC2)CC(=O)c2nn(C(C)(C)C)cc2O3)cc2cn[nH]c12`: the IC50 against Acetyl-CoA carboxylase 1 came out at 7 nM; on Acetyl-CoA carboxylase 2 it was 6.9 nM.

Regarding `CCn1nc2c(c1C)OC1(CCN(C(=O)c3ccc4[nH]nc(C)c4c3)CC1)CC2=O`, the IC50 turned out to be 29 nM against Acetyl-CoA carboxylase 1 and 42 nM at Acetyl-CoA carboxylase 2.

`CCn1nc2c(c1C)OC1(CCN(C(=O)c3cc(C)c4[nH]nc(C)c4c3)CC1)CC2=O`: the figures for the IC50 at Acetyl-CoA carboxylase 1 and against Acetyl-CoA carboxylase 2 were 12 nM and 13 nM, respectively.

`CCc1n[nH]c2ccc(C(=O)N3CCC4(CC3)CC(=O)c3nn(CC)c(C)c3O4)cc12`: half-maximal inhibition against Acetyl-CoA carboxylase 1 (IC50) required 36 nM.

Take `CCc1cc(C(=O)N2CCC3(CC2)CC(=O)c2nn(CC)c(C)c2O3)cc2cn[nH]c12`: the figures for the IC50 against Acetyl-CoA carboxylase 1 and on Acetyl-CoA carboxylase 2 were 31 nM and 37 nM, respectively.

On to `CCOc1cc(C(=O)N2CCC3(CC2)CC(=O)c2nn(CC)c(C)c2O3)cc2c(C)n[nH]c12`, for which half-maximal inhibition on Acetyl-CoA carboxylase 1 (IC50) required 11.5 nM.

With `CCn1nc2c(c1C)OC1(CCN(C(=O)c3ccc4[nH]ncc4c3)CC1)CC2=O`, the results for the IC50 on Acetyl-CoA carboxylase 1 and on Acetyl-CoA carboxylase 2 were 100 nM and 92 nM, respectively.

Regarding `CCn1nc2c(c1C)OC1(CCN(C(=O)c3cc(C)c4nc[nH]c4c3)CC1)CC2=O`, the IC50 against Acetyl-CoA carboxylase 1 is 49 nM; against Acetyl-CoA carboxylase 2 it was 80 nM.

Regarding `CCn1nc2c(c1C)OC1(CCN(C(=O)c3cc(C)c4nc(C)[nH]c4c3)CC1)CC2=O`, the IC50 was found to be 34 nM against Acetyl-CoA carboxylase 1 and 56 nM on Acetyl-CoA carboxylase 2.

Regarding `Cc1n[nH]c2c(C)cc(C(=O)N3CCC4(CC3)CC(=O)c3nn(C(C)C)cc3O4)cc12`, the IC50 stood at 12 nM on Acetyl-CoA carboxylase 1 and 14 nM at Acetyl-CoA carboxylase 2. Besides, in data set [1], the CLint scaled is less than 8 mL/min/kg.

As to `Cc1n[nH]c2c(C)cc(C(=O)N3CCC4(CC3)CC(=O)c3nn(C5CCOC5)c(C)c3O4)cc12` (configuration not stated), the CLint scaled in data set [1] turned out to be 23.1 mL/min/kg.

Turning to `Cc1cc(C(=O)N2CCC3(CC2)CC(=O)c2nn(C(C)(C)C)cc2O3)cc2[nH]cnc12`, the figures for the IC50 on Acetyl-CoA carboxylase 1 and on Acetyl-CoA carboxylase 2 were 9.6 nM and 7.4 nM, respectively. Further, the CLint scaled in data set [1] came to 12.4 mL/min/kg.

Regarding `Cc1nc2c(C)cc(C(=O)N3CCC4(CC3)CC(=O)c3nn(C(C)(C)C)cc3O4)cc2[nH]1`, the CLint scaled in [1] was determined as 15.1 mL/min/kg. This compound also gave an IC50 on Acetyl-CoA carboxylase 2 of 6.6 nM.

Values taken from ChEMBL document CHEMBL1955747, “Maximizing lipophilic efficiency: the use of Free-Wilson analysis in the design of inhibitors of acetyl-CoA carboxylase” (J Med Chem, 2012).
